The subject of the data set is MS2 coat protein. Nature of the data set: apparent Kd, MS2 coat protein; higher = weaker binding; RNA-MaP array; FMN 200 µM where present. An outline of the steps:
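Each design was made on Illumina sequencing-chip clusters by stalled E. coli RNA polymerase and titrated with SNAP-549-labelled MS2 coat protein from 0.7 or 1.5 nM, doubling to 3 µM, in the absence and then the presence of constant ligand. The buffer was 100 mM Tris-HCl pH 7.5, 80 mM KCl, 4 mM MgCl2, BSA, DTT, yeast tRNA and Tween-20. The apparent Kd is the median of filtered per-cluster fits of binding curves, with green signal normalised to red-channel RNA signal and control-cluster median Fmax.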

Where [1] appears, read: ligand present: flavin mononucleotide, designed as: ON switch for flavin mononucleotide.
[2] abbreviates: designed as: OFF switch for flavin mononucleotide, no ligand.
[3] abbreviates: ligand present: flavin mononucleotide, designed as: OFF switch for flavin mononucleotide.
Where [4] appears, read: designed as: ON switch for flavin mononucleotide, no ligand.

Consider 23 sequences from the EternaBench riboswitch data.

In general, apparent Kd refers to the concentration giving half-maximal binding under the conditions of the assay.

Regarding “UGUUUUGUACAUGAGGAUCACCCAUGUUAAUAUGUGGUAGUCAGAAGGCAUUGUUUGAGAUAUUAUGAGGAUAUGAUUAGUCUG”, the “apparent Kd” value under setting [1] amounted to 0.0439 µM.

As to “AAGACACAUGAGGAUCACCCAUGUUAGGAUAUACGCAUGCAUGCAUGCAUGCAUGCAAGUAGAAGGAACCAUGC”, the “apparent Kd” value was 0.0305 µM under setting [2] and 0.0306 µM under setting [3].

As for “CAGUGCAAUGUAGGAUAUGCUCAGGAUAACUGAGCAGAAGGACAUGAGGAUCACCCAUGUCAAAUGAAAGAUAAUAAAGCACUG”, the “apparent Kd” value is 0.0143 µM under setting [2] and 0.0178 µM under setting [3].

For the sequence “UGAUCUUGUGUCAGGAUAUGCUGGUCUCCUCUCCAGCAGAAGGGACAUGAGGAUCACCCAUGUUCUCUCUUUUU”, the “apparent Kd” value by setting is: under setting [2], 0.011 µM; under setting [3], 0.0286 µM.

Turning to “UGCUGACAAGGAUAUACUCGGGAUGCUAGUCGCGCAGUUGCACAUGAGGAUCACCCAUGUAGAAGGUGUCAGUA”, the “apparent Kd” value by setting is: under setting [2], 0.169 µM; under setting [3], 0.21 µM.

For the sequence “GCAGCGCCUGACAUGAGGAUCACCCAUGUUAAAUUGUUAAGUCAGGAUAUAGUCUAGAAACUAGACUAGAAGGGAUAUGCUGCU”, the “apparent Kd” value reads like this: under setting [4], 0.00996 µM; under setting [1], 0.00857 µM.

On to “GAAGUUAGAGGAUAUACAUGAGGAUCACCCAUGUGUGUUGUGAACGAUGUACGUUUAUGUAGAAGGCUAACUUC”, for which the “apparent Kd” value runs as follows: under setting [2], 0.0236 µM; under setting [3], 0.106 µM.

Turning to “GCGAAGAACGAGAAGGCCACUACAUGAGGAUCACCCAUGUCGUGGUGUAUUGGAGGAUAUCGAUCGGCGUCUCAUGAGGACAUA”, the “apparent Kd” value worked out at 0.00535 µM under setting [2] and 0.00544 µM under setting [3].

Regarding “GCAUGCAAGUAGAAGGUCGGAUAUUUUGAUAACGAAGGAUAUACAGAAUCAUAUCCACAUGAUAACAUGAGGAUCACCCAUGUA”, the “apparent Kd” value is, setting by setting: under setting [2], 0.0147 µM; under setting [3], 0.0158 µM.

For “GAAUAAUUGAUCCAAUUUAUCUACAUGAGGAUCACCCAUGUGCAGGAUAUCGUAAUAUUUAAUUACGAGAAGGGCAAGAACGGU”, the “apparent Kd” value under setting [2] was found to be 0.281 µM and the “apparent Kd” value under setting [3] worked out at 0.425 µM.

For “GGGCCGCUACGCCGGCUCCACGCACAGGAUAUGCAGUUACAUGAGGAUCACCCAUGUGGCCAUGUGCAGAAGGGUGAUUCGCGA”, the “apparent Kd” value came to 0.0787 µM under setting [4] and 0.0461 µM under setting [1].

With “GUAGCAUAUGAUUUACAUGAGGAUCACCCAUGUAUCUUGGGUAAGGAUAUUGAUGUUAUGUUAAUCAAGAAGGUACUAUGCUAC”, the “apparent Kd” value worked out at 0.0505 µM under setting [4] and 0.00866 µM under setting [1].

As to “CUAGCAACAUGAGGAUCACCCAUGUAGGAUAUCGCUAUUGUAAUCAUGAAACAUGAUUACAAUAGCGAGAAGGACAUAUGCUAA”, the “apparent Kd” value was found to be 0.00796 µM under setting [2] and 0.0108 µM under setting [3].

For the sequence “GAUGAGGUAGGAUAUACGAGAAGAUAGGGUAGAUAGAGAACACAUGAGGAUCACCCAUGUAGAAGGACCAGUAG”, the “apparent Kd” value by setting is: under setting [2], 0.0253 µM; under setting [3], 0.0557 µM.

For “GCUACUUAUUUUAAGUAUGAUUUACUAGAAGGUAGAUACAUGAGGAUCACCCAUGUUUAGAGUUCUAAGGAUAUAGUUUGUAGC”, the “apparent Kd” value under setting [4] amounted to 0.00781 µM and the “apparent Kd” value under setting [1] is 0.00757 µM.

On to “AAGAAGUGAGGAUAUGCUGCUCGUCACUUGCGUGAUGAGUAGCAGAAGGCACAUGAGGAUCACCCAUGUAAAGA”, for which the “apparent Kd” value is, setting by setting: under setting [2], 0.044 µM; under setting [3], 0.053 µM.

Turning to “GGUGCUAUGUAGAAGGCAGAUCUGAUUCAGAUCUGAGGAUAUACAUGAGGAUCACCCAUGUUAUGCACCAGCACGAGAGUGCAA”, the “apparent Kd” value stood at 0.00712 µM under setting [2] and 0.0128 µM under setting [3].

Turning to “AAAGUUGGUAGGCCCUCGGAACAUGAGGAUCACCCAUGUAAGGAGGAUAUGCCCGGUACCCGCUGGUAGAAGGCCUUAUAAGAA”, the “apparent Kd” value under setting [2] came to 0.00746 µM and the “apparent Kd” value under setting [3] turned out to be 0.0235 µM.

Turning to “AUCAGCUCGUCAGGAUAUACGUCACUGCGUCAGCAGUUUGGUAAGAUCACAUGAGGAUCACCCAUGUAGAAGGGACGAGCUGAU”, the “apparent Kd” value by setting is: under setting [2], 0.0152 µM; under setting [3], 0.249 µM.

Regarding “ACGCUUUGGGAGAAGGUACGUUAAAUUUUUUCCACAUGAGGAUCACCCAUGUAAGGAUAUCCCAUCGUUAAAUAGGCUACAGCA”, the “apparent Kd” value reads like this: under setting [2], 0.00892 µM; under setting [3], 0.00885 µM.

Consider “AGAUAUGAUGCAGGAUAUCUAUCUUGAAUGAGGAGAGAAGGGCAAGCAGAGAGAUAAGCCUUAUUACAUGAGGAUCACCCAUGU”, for which the “apparent Kd” value reads like this: under setting [2], 0.0103 µM; under setting [3], 0.00856 µM.

As for “GCGUAAUAGGUGUAGCUAGUCGUGCAAGAAGGGUGGUGAACAUGAGGAUCACCCAUGUGGUCAAUACAGGAUAUUGCUAUACGC”, the “apparent Kd” value runs as follows: under setting [4], 0.572 µM; under setting [1], 0.139 µM.

As for “UCUGCUCGAGGAUAUACAUGAGGAUCACCCAUGUAUCCCAGAAGCAUGGCCUCAGGAUGUAGAAGGCGACGCUA”, the “apparent Kd” value by setting is: under setting [2], 0.0141 µM; under setting [3], 0.0185 µM.
